Test results: ChEMBL document CHEMBL1130160 (J Med Chem, 1997)

Legend:
Estrogen receptor = Estrogen receptor (Homo sapiens, UniProt Q92731+P03372); settings: mcf7
Rattus norvegicus [1] = test: Dose required to reduce serum cholesterol by 50% relative to OVX controls was determined (in vivo); assay type: functional
Summary of the method: (§1)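 OVX Sprague–Dawley rats (75 days old), 5–6 per group, dosed once daily by oral gavage for 4 consecutive days, starting 14 days after ovariectomy. Vehicle was 20% β-hydroxycyclodextrin at 1 mL/kg, or 1.5% carboxymethylcellulose in some cases. Rats were fasted after the last dose and bled by cardiac puncture next morning.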

Rattus norvegicus [2] = test: Percent decrease in serum cholesterol relative to OVX control at 0.1 mg/kg in rat was determined (in vivo); assay type: functional
Summary of the method: as §1

Rattus norvegicus [3] = test: Percent decrease in serum cholesterol relative to OVX control at 1 mg/kg in rat; assay type: functional
Summary of the method: as §1

Rattus norvegicus [4] = test: Percent decrease in serum cholesterol relative to OVX control at 10 mg/kg in rat was determined (in vivo); assay type: functional
Summary of the method: as §1

Rattus norvegicus [5] = test: Minimum effective dose at which significant increase in uterine eosinophil peroxidase (EPO) activity in rat was determined (in vivo); assay type: functional; settings: read-out: MED
Rattus norvegicus [6] = test: Minimum effective dose at which significant increase in uterine weight/body weight in rat was determined (in vivo); assay type: functional; settings: read-out: MED
Summary of the method: (§2)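 In 75-day OVX Sprague–Dawley rats dosed orally for 4 days, beginning 2 weeks post-ovariectomy with 5–6 rats per group, whole uteri were weighed the morning after fasting. MED is the lowest dose giving a significant (p≤0.05) rise in uterine weight/body weight, expressed as % increase over OVX controls ±SE.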

Rattus norvegicus [7] = test: Minimum effective dose at which significant increase in uterine weight/body weight in rat was determined (in vivo); expressed as % increase relative to ovariectomized (OVX) controls; assay type: functional
Summary of the method: as §2

SMILES	IC50 (Estrogen receptor) [µM]	ED50 (Rattus norvegicus [1]) [mg/kg]	Decrease (Rattus norvegicus [2]) [%]	Decrease (Rattus norvegicus [3]) [%]	Decrease (Rattus norvegicus [4]) [%]	minimal effective dose (Rattus norvegicus [5]) [mg/kg]	minimal effective dose (Rattus norvegicus [6]) [mg/kg]	Increase (Rattus norvegicus [7]) [%]
COc1ccc2c(C(=O)c3ccc(OCCN4CCCCC4)cc3)c(-c3ccc4c(c3)OCO4)sc2c1	0.5	–	–	–	–	–	–	–
COc1ccc2c(C(=O)c3ccc(OCCN4CCCCC4)cc3)c(-c3ccccc3)sc2c1	> 1	–	–	–	–	–	–	–
O=C(c1ccc(OCCN2CCCCC2)cc1)c1c(-c2ccc([N+](=O)[O-])cc2)sc2cc(O)ccc12	0.5	–	–	–	–	–	–	–
C#Cc1ccc2c(C(=O)c3ccc(OCCN4CCCCC4)cc3)c(-c3ccc(O)cc3)sc2c1	–	0.5	39.4	58.7	65.8	> 10	1	27.8
Cc1c(O)cc(C)c2c(C(=O)c3ccc(OCCN4CCCCC4)cc3)c(-c3ccc(O)cc3)sc12	0.1	–	–	–	–	–	–	–
O=C(c1ccc(OCCN2CCCCC2)cc1)c1c(-c2ccc(O)cc2)sc2c(O)cccc12	0.3	–	-6.1	-11.7	-3.4	> 10	10	43.5
COc1ccc(-c2sc3ccccc3c2C(=O)c2ccc(OCCN3CCCCC3)cc2)cc1.O=C(O)CC(O)(CC(=O)O)C(=O)O	0.1	–	–	–	–	–	–	–
O=C(c1ccc(OCCN2CCCCC2)cc1)c1c(-c2ccc(O)cc2)sc2cc(O)c3ccccc3c12	0.5	–	–	–	–	–	–	–
C#Cc1ccc(-c2sc3cc(O)ccc3c2C(=O)c2ccc(OCCN3CCCCC3)cc2)cc1	–	> 10	9.1	32.7	35.8	> 10	> 10	–
Cc1ccccc1-c1sc2cc(O)ccc2c1C(=O)c1ccc(OCCN2CCCCC2)cc1	0.0007	> 10	–	–	–	> 10	10	–
O=C(c1ccc(OCCN2CCCCC2)cc1)c1c(-c2ccc(O)c(Cl)c2)sc2cc(O)ccc12	0.0023	1.2	–	52.7	–	> 10	10	30.3
COc1ccc2c(C(=O)c3ccc(OCCN4CCCCC4)cc3)c(-c3ccc(CO)cc3)sc2c1	0.6	–	–	–	–	–	–	–
O=C(c1ccc(OCCN2CCCCC2)cc1)c1c(-c2ccc(O)cc2)sc2cc(O)c(O)cc12	0.4	–	–	–	–	–	–	–
COc1cc(O)ccc1-c1sc2cc(O)ccc2c1C(=O)c1ccc(OCCN2CCCCC2)cc1	0.002	< 0.1	–	79	–	1	0.1	–
O=C(c1ccc(OCCN2CCCCC2)cc1)c1c(-c2ccc(O)cc2)sc2cccc(O)c12	0.19	> 10	29.6	18	31.8	> 10	> 10	–
Cl.O=C(c1ccc(OCCN2CCCCC2)cc1)c1c(-c2ccccc2)sc2cc(O)ccc12	0.0025	< 0.1	55.6	53.4	66	> 10	0.1	38.7
Cc1cc2c(C(=O)c3ccc(OCCN4CCCCC4)cc3)c(-c3ccc(O)cc3)sc2cc1O	–	5.4	-4.3	42.2	43.7	> 10	> 10	–

SMILES	IC50 (Estrogen receptor) [µM]	ED50 (Rattus norvegicus [1]) [mg/kg]	Decrease (Rattus norvegicus [2]) [%]	Decrease (Rattus norvegicus [3]) [%]	Decrease (Rattus norvegicus [4]) [%]	minimal effective dose (Rattus norvegicus [5]) [mg/kg]	minimal effective dose (Rattus norvegicus [6]) [mg/kg]	Increase (Rattus norvegicus [7]) [%]
Cc1ccc(-c2sc3cc(O)ccc3c2C(=O)c2ccc(OCCN3CCCCC3)cc2)cc1.Cl	0.05	2.9	12.2	26.5	69.1	> 10	1	34.6
Cl.O=C(c1ccc(OCCN2CCCCC2)cc1)c1c(-c2ccc(F)cc2)sc2cc(O)ccc12	0.0023	1.4	20.6	46	71.9	> 10	1	50.2
Cc1cc(-c2sc3cc(O)ccc3c2C(=O)c2ccc(OCCN3CCCCC3)cc2)ccc1O	0.001	1	28.4	73.9	–	> 10	> 10	–
Cc1cc2c(C(=O)c3ccc(OCCN4CCCCC4)cc3)c(-c3ccc(O)cc3)sc2c(C)c1O	0.5	–	–	–	–	–	–	–
COc1ccc(-c2sc3cc(O)ccc3c2C(=O)c2ccc(OCCN3CCCCC3)cc2)cc1	1	< 0.1	65.2	75.6	72.6	> 10	> 10	–
O=C(c1ccc(OCCN2CCCCC2)cc1)c1c(-c2ccc(O)cc2)sc2cc(O)c(F)cc12	0.003	> 10	4.6	4.1	31.6	> 10	> 10	–
CC/C(=C(\c1ccccc1)c1ccc(OCCN(C)C)cc1)c1ccccc1 [TAMOXIFEN]	–	0.2	39.2	71.1	67	0.1	0.1	62.4
NC(=O)c1ccc(-c2sc3cc(O)ccc3c2C(=O)c2ccc(OCCN3CCCCC3)cc2)cc1	–	–	-3.2	-21.3	10	> 10	> 10	–
O=C(c1ccc(OCCN2CCCCC2)cc1)c1c(-c2ccc3ccccc3c2)sc2cc(O)ccc12	0.08	0.2	–	–	–	0.1	0.1	–
O=C(O)c1ccc(-c2sc3cc(O)ccc3c2C(=O)c2ccc(OCCN3CCCCC3)cc2)cc1	–	–	3.1	-8.8	24.6	> 10	> 10	–
O=C(c1ccc(OCCN2CCCCC2)cc1)c1c(-c2ccccc2O)sc2cc(O)ccc12	0.01	> 10	7.8	–	–	> 10	> 10	–
Cc1cc(O)ccc1-c1sc2cc(O)ccc2c1C(=O)c1ccc(OCCN2CCCCC2)cc1	0.002	0.4	–	–	–	> 10	0.1	–
COc1ccc(-c2sc3c(OC)c(OC)c(OC)cc3c2C(=O)c2ccc(OCCN3CCCCC3)cc2)cc1.Cl	0.35	–	–	–	–	–	–	–
O=C(c1ccc(OCCN2CCCCC2)cc1)c1c(-c2ccc(O)cc2)sc2cc(O)cc(O)c12	0.35	–	–	–	–	–	–	–
O=C(c1ccc(OCCN2CCCCC2)cc1)c1c(-c2cccc(F)c2)sc2cc(O)ccc12	0.0025	1	–	62	–	> 10	0.1	–
O=C(c1ccc(OCCN2CCCCC2)cc1)c1c(-c2ccc(O)cc2)sc2ccc(O)cc12	0.1	–	10.4	3.7	22.6	> 10	> 10	–
